# Measurements from different studies.
# Effect on: microbial growth
SMILES,organism,technique,strain,tested at,time,endpoint,value
COc1ccc(C=NNC(=O)CSc2nc3c(C)cccc3c(=O)n2-c2ccccc2)cc1OS(C)(=O)=O,Bacillus cereus,well diffusion,,20 µg/mL,,inhibition zone,2 mm
N#CC(C#N)=C1SC(C(=O)c2ccc(Nc3cnccn3)cc2)=NN1c1ccc([N+](=O)[O-])cc1,Salmonella enterica,broth dilution,ATCC13076 TYPHIMURIUM,,,MIC,12.5 µg/mL
CC1(C)S[C@@H]2[C@H](NC(=O)[C@H](N)c3ccccc3)C(=O)N2[C@H]1C(=O)O,Salmonella enterica,broth dilution,ATCC14028,,12 h,MIC,0.25 µg/mL
[H]/N=C(/N)N[C@H]1[C@H](O)[C@@H](O)[C@H](O[C@@H]2O[C@@H](C)[C@](O)(C=O)[C@H]2O[C@@H]2O[C@@H](CO)[C@H](O)[C@@H](O)[C@@H]2NC)[C@@H](N/C(N)=N\[H])[C@@H]1O,Bacillus cereus,broth dilution,ATCC14579,,,MIC,15 µg/mL
COc1ccc(N2N=C(C(=O)c3ccc(Nc4cnccn4)cc3)SC2=C(C#N)C#N)cc1,Salmonella enterica,broth dilution,ATCC13076 TYPHIMURIUM,,,MIC,6.25 µg/mL
CNC(C)C1CCC(N)C(OC2C(N)CC(N)C(OC3OCC(C)(O)C(NC)C3O)C2O)O1 (centres unmarked),Bacillus cereus,broth dilution,,,,MIC,2 µg/mL
Nc1ccc(S(=O)(=O)Nc2ncccn2)cc1,Salmonella enterica,broth dilution,TYPHIMURIUM,,,MIC,94 µg/mL
O=c1oc2ccccc2c(Nc2ccccc2)c1I,Salmonella enterica,broth dilution,TYPHIMURIUM,,,MIC90,10 µg/mL
N#CC(C#N)=C1SC(C(=O)c2ccc(Nc3cnccn3)cc2)=NN1c1ccccc1,Salmonella enterica,broth dilution,ATCC13076 TYPHIMURIUM,,,MIC,100 µg/mL
CCCS(=O)(=O)Oc1ccc(C=NNC(=O)CSc2nc3c(C)cccc3c(=O)n2-c2ccccc2)cc1OC,Bacillus cereus,well diffusion,,20 µg/mL,,inhibition zone,3 mm
O=C1/C(=C/c2ccc3ccccc3c2O)NC(=S)N1c1ccccc1,Bacillus cereus,broth dilution,ATCC14579,,,MIC,24 µg/mL
